According to paper PMC6698915 (Cancer chemotherapy and pharmacology, 2015):

Tests used:
[1] = test system: class IA PI3K paralogues (p110α, β, and δ); settings: cited from earlier work
PTEN-deficient tumor = settings: buparlisib plus cisplatin; cited from earlier work
[2] = Plasma pharmacokinetics of buparlisib, non-compartmental analysis; type: in vivo, human; settings: oral; for AUC(0-t) / Cmax / Tmax: human, plasma; for AUC(0-t): AUC0–8 h
Summary of the method: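 Patients on either platinum/taxane schedule received the oral PI3K-inhibitor test compound at 50 to 100 mg/day. Plasma was sampled on cycle 1/day 1 at 0, 15, 30 and 60 min and at 2, 3, 4.5, 6 and 8 h, plus day 8 pre-dose (taken as 168 h). Non-compartmental analysis: Cmax and Tmax observed; AUClast by linear trapezoidal rule; terminal rate constant by regression of the log-linear terminal phase.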

[3] = 50 mg, Group 1, 50 mg, n = 6, cycle 1/day 1, mean
[4] = 50 mg, Group 2, 50 mg, n = 4, cycle 1/day 1, mean
[5] = 80 mg, Group 1, 80 mg, n = 3, cycle 1/day 1, mean
[6] = 80 mg, Group 2, 80 mg, n = 6, cycle 1/day 1, mean
[7] = 100 mg, Group 1, 100 mg, n = 7, cycle 1/day 1, mean
[8] = 100 mg, Group 2, 100 mg, n = 4, cycle 1/day 1, mean

SMILES: Nc1cc(C(F)(F)F)c(-c2cc(N3CCOCC3)nc(N3CCOCC3)n2)cn1 [buparlisib]
- inhibition of class IA PI3K paralogues [1]: potently inhibits
- effect of combination in PTEN-deficient xenograft (PTEN-deficient tumor): synthetic lethality was achieved
- AUC(0-t) [2, 3]: 1220 ng·h/mL
- AUC(0-t) [2, 4]: 1520 ng·h/mL
- Cmax [2, 3]: 285 ng/mL
- Cmax [2, 4]: 399 ng/mL
- Tmax [2, 3]: 4.83 h
- Tmax [2, 4]: 2.13 h
- AUC(0-t) [2, 5]: 2550 ng·h/mL
- AUC(0-t) [2, 6]: 1970 ng·h/mL
- Cmax [2, 6]: 555 ng/mL
- Tmax [2, 5]: 3.67 h
- Tmax [2, 6]: 2.08 h
- AUC(0-t) [2, 7]: 3460 ng·h/mL
- AUC(0-t) [2, 8]: 3410 ng·h/mL
- Cmax [2, 7]: 933 ng/mL
- Cmax [2, 8]: 960 ng/mL
- Tmax [2, 7]: 1.71 h
- Tmax [2, 8]: 2.38 h
- plasma exposure to buparlisib versus dose ([2]; 50 to 100 mg, with carboplatin + paclitaxel, Groups 1 and 2): dose-related increases in plasma exposure
